This passage reports IC50 and Activity results from ChEMBL document CHEMBL1221296, “New synthetic flavone derivatives induce apoptosis of hepatocarcinoma cells” (Bioorg Med Chem, 2010).

Assay [1] deals with HepG2. The assay is described as follows: Cytotoxicity against human HepG2 cells by MTT assay. The assay is classed as functional, cell-based. The method, boiled down: (§1)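 Cells grown in DMEM with 10% FBS, penicillin and streptomycin at 37 °C under 5% CO₂. Seeded at 5 × 10³ per 100 µl per well and exposed to compound at 0.5–50 µM for 72 h. MTT (5 mg/ml) added for 5 h, formazan dissolved in DMSO, absorbance read at 490 nm. IC₅₀ is the concentration giving 50% growth inhibition; means of three independent determinations.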

Assay [2] has as its system HepG2. The assay is described as follows: Cell cycle arrest in human HepG2 cells assessed as accumulation at subG0 phase at 25 uM after 36 hrs by FACSan flow cytometry. The assay is classed as functional. The method in brief: (§2)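 Cells were treated for 36 h, then washed twice in ice-cold PBS and fixed overnight in 70% ethanol at 4 °C. They were resuspended at 5 × 10⁵/ml in propidium iodide (50 µg/ml in 0.1% sodium citrate, 0.03% v/v Nonidet P-40) and held 30 min on ice. DNA-content histograms were read by FACScan flow cytometry, with sub-G₀ scored as apoptotic.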
For orientation: In flow cytometry, cells or beads pass a laser one at a time.

Another assay deals with HeLa. The assay is described as follows: Growth inhibition of human HeLa cells after 72 hrs by MTT assay. Type of assay: functional, cell-based. The method, boiled down: as §1
A general note: Tetrazolium assays rely on reduction of a dye to a coloured formazan, in cell work by metabolically active cells.

Assay [3] has as its system HepG2. The assay is described as follows: Cell cycle arrest in human HepG2 cells assessed as accumulation at G2 phase at 10 uM after 36 hrs by FACSan flow cytometry. Type of assay: functional. The method, boiled down:
as §2

Assay [4] relates to HepG2. The assay is described as follows: Cell cycle arrest in human HepG2 cells assessed as accumulation at S phase at 10 uM after 36 hrs by FACSan flow cytometry. Type of assay: functional. The method, boiled down: as §2
For another assay, the system named is MCF7. The assay is described as follows: Growth inhibition of human MCF7 cells after 72 hrs by MTT assay. The assay is classed as functional, cell-based. Conditions: MCF7, 72 h. The method, boiled down:
as §1

The nature of assay [5]: Growth inhibition of human CNE1 cells after 72 hrs by MTT assay. Type of assay: functional, cell-based. Conditions: CNE. The method in brief:
as §1

The nature of assay [6]: Growth inhibition of human CNE2 cells after 72 hrs by MTT assay. Type of assay: functional, cell-based. The following applies: CNE-2, 72 h. The method, boiled down:
as §1

For assay [7], the system named is HepG2. The assay is described as follows: Induction of apoptosis in human HepG2 cells assessed as DNA fragmentation at 10 uM after 36 hrs by agarose gel electrophoresis. The assay is classed as functional, cell-based. The method, boiled down:
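HepG-2 cells (1 × 10⁶) exposed to 0, 5, 10, 25 and 50 µM for 36 h, then trypsinized and lysed in 10 mM Tris–HCl pH 7.4, 10 mM EDTA, 0.5% Triton X-100 and proteinase K (200 µg/ml). DNA isolated by organic extraction, run on 2% agarose and stained with ethidium bromide to detect laddering.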

The test system of assay [8] is HepG2. The assay is described as follows: Induction of apoptosis in human HepG2 cells assessed as change in cellular morphology at 10 uM after 36 hrs […]. Type of assay: functional, cell-based.
For assay [9], the system named is HepG2. The assay is described as follows: Cell cycle arrest in human HepG2 cells assessed as accumulation at G1 phase at 5 uM after 36 hrs by FACSan flow cytometry. The assay is classed as functional. The method, boiled down: as §2
Assay [10] deals with HepG2. The assay is described as follows: Cell cycle arrest in human HepG2 cells assessed as accumulation at subG0 phase at 5 uM after 36 hrs by FACSan flow cytometry. The assay is classed as functional. The method, boiled down:
as §2

Assay [11] concerns HepG2. The assay is described as follows: Cell cycle arrest in human HepG2 cells assessed as accumulation at G2 phase at 5 uM after 36 hrs by FACSan flow cytometry. Type of assay: functional. The method in brief:
as §2

For assay [12], the system named is HepG2. The assay is described as follows: Cell cycle arrest in human HepG2 cells assessed as accumulation at S phase at 5 uM after 36 hrs by FACSan flow cytometry. Type of assay: functional. The method, boiled down:
as §2

For assay [13], the system named is HepG2. The assay is described as follows: Cell cycle arrest in human HepG2 cells assessed as accumulation at subG0 phase at 10 uM after 36 hrs by FACSan flow cytometry. Type of assay: functional. The method, boiled down: as §2
The subject of assay [14] is HepG2. The assay is described as follows: Cell cycle arrest in human HepG2 cells assessed as accumulation at G1 phase at 10 uM after 36 hrs by FACSan flow cytometry. The assay is classed as functional. The method, boiled down: as §2
The subject of assay [15] is HepG2. The assay is described as follows: Cell cycle arrest in human HepG2 cells assessed as accumulation at G1 phase at 25 uM after 36 hrs by FACSan flow cytometry. The assay is classed as functional. The method in brief: as §2
Assay [16] concerns HepG2. The assay is described as follows: Cell cycle arrest in human HepG2 cells assessed as accumulation at G2 phase at 25 uM after 36 hrs by FACSan flow cytometry. The assay is classed as functional. The method in brief:
as §2

For assay [17], the system named is HepG2. The assay is described as follows: Cell cycle arrest in human HepG2 cells assessed as accumulation at S phase at 25 uM after 36 hrs by FACSan flow cytometry. The assay is classed as functional. The method in brief: as §2
For assay [18], the system named is HepG2. The assay is described as follows: Cell cycle arrest in human HepG2 cells assessed as accumulation at subG0 phase at 50 uM after 36 hrs by FACSan flow cytometry. Type of assay: functional. The method in brief:
as §2

Assay [19] deals with HepG2. The assay is described as follows: Cell cycle arrest in human HepG2 cells assessed as accumulation at G1 phase at 50 uM after 36 hrs by FACSan flow cytometry. The assay is classed as functional. The method in brief: as §2
Assay [20] has as its system HepG2. The assay is described as follows: Cell cycle arrest in human HepG2 cells assessed as accumulation at G2 phase at 50 uM after 36 hrs by FACSan flow cytometry. Type of assay: functional. The method in brief:
as §2

Assay [21] deals with HepG2. The assay is described as follows: Cell cycle arrest in human HepG2 cells assessed as accumulation at S phase at 50 uM after 36 hrs by FACSan flow cytometry. The assay is classed as functional. The method, boiled down:
as §2

Assay [22] relates to HepG2. The assay is described as follows: Induction of apoptosis in human HepG2 cells assessed as caspase 3 activation at 50 uM after 2 to 24 hrs. Type of assay: functional, cell-based. The method, boiled down:
(§3)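 HepG-2 cells were treated for 0, 2, 4, 8, 14 and 24 h. Lysates were made on ice and cleared at 20,000g, 4 °C, and protein was measured by Bradford. 0.1 mg protein was incubated 2 h at 37 °C with Ac-DEVD-pNA (caspase-3), Ac-IETD-pNA (caspase-8) or Ac-LEHD-pNA (caspase-9), and pNA release was read at 405 nm.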

Assay [23] concerns HepG2. The assay is described as follows: Induction of apoptosis in human HepG2 cells assessed as caspase 8 activation at 50 uM after 2 to 24 hrs. Type of assay: functional, cell-based. The method, boiled down:
as §3

The subject of assay [24] is HepG2. The assay is described as follows: Induction of apoptosis in human HepG2 cells assessed as caspase 9 activation at 50 uM after 2 to 24 hrs. The assay is classed as functional, cell-based. The method, boiled down: as §3
Assay [25] has as its system HepG2. The assay is described as follows: Induction of apoptosis in human HepG2 cells assessed as decrease in Bcl2 mRNA expression after 26 hrs by RT-PCR. Type of assay: functional, cell-based. The method, boiled down:
(§4)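 HepG-2 cells treated at 0, 5, 10, 25 and 50 µM for 26 h. cDNA made from 1 µg total RNA and amplified for Bcl-2 and Bax over 30 cycles (98 °C 15 s, 57 °C 10 s, 72 °C 35 s), with GAPDH as control. Results expressed as fold change relative to control.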

The test system of assay [26] is HepG2. The assay is described as follows: Induction of apoptosis in human HepG2 cells assessed as increase in […] mRNA expression after 26 hrs by RT-PCR. Type of assay: functional, cell-based. The method in brief:
as §4

Active and inactive are the calls of the source. No cut-off for these calls is given here.

In the assay with HepG2 [1], `COc1ccccc1-c1cc(=O)c2cc(C(C)C)ccc2o1` had an IC50 of 5.4 µM.
In the assay on HepG2 [1], `CC(C)c1ccc2oc(-c3ccc([N+](=O)[O-])cc3)cc(=O)c2c1` gave an IC50 above 50 µM.
With `COc1cc(OC)cc(-c2cc(=O)c3cc(Cl)ccc3o2)c1`, the concentration for half-maximal inhibition (IC50) in the assay on HepG2 [1] stood at 1.1 µM; in the assay with HeLa it was 3000 nM; in the assay on MCF7, 7.4 µM; in assay [5] it was 10.4 µM; in assay [6], 12.9 µM. The Activity with HepG2 [2] is reported as 55.83%; with HepG2 [3], 13.47%; in the assay on HepG2 [4], 13.32%; in the assay with HepG2 [9], 41.67%; in the assay on HepG2 [10], 21.54%; in the assay on HepG2 [11], 16.47%. The Activity is given as 20.32% in the assay with HepG2 [12]; 34.54% with HepG2 [13]; 38.67% in the assay with HepG2 [14]; 23.38% in the assay on HepG2 [15]; 11.47% with HepG2 [16]; 9.32% in the assay on HepG2 [17]. Moreover, the Activity in the assay on HepG2 [18] is 79.32%; in the assay on HepG2 [19], 11.52%; in the assay on HepG2 [20], 5.69%; in the assay on HepG2 [21] it was 3.47%; in the assay with HepG2 [25], “Dose-dependent effect”. Moreover, the outcome in the assay with HepG2 [7], in the assay on HepG2 [8], with HepG2 [22], in the assay with HepG2 [23], with HepG2 [24] and with HepG2 [26] was Active.
In the assay with HepG2 [1], `O=c1cc(C2CCCC2)oc2c1ccc1ccccc12` came in with an IC50 of 6.1 µM.
Regarding `CC(C)c1ccc2oc(C3CCCCC3)cc(=O)c2c1`, half-maximal inhibition in the assay with HepG2 [1] (IC50) was put at 18 µM.
On the same count and under the same terms, then `O=c1cc(C2CCCCC2)oc2ccc(Cl)cc12`, with 20 µM.
On to `CC(C)c1ccc2oc(-c3ccccc3)cc(=O)c2c1`, for which, in the assay with HepG2 [1], it took 6.4 µM to reach half-maximal inhibition (IC50).
`O=c1cc(C2CCCC2)oc2ccc(Cl)cc12` displayed a half-inhibitory concentration (IC50) with HepG2 [1] of 13.4 µM.
In turn, `COc1cc(-c2cc(=O)c3cc(C(C)C)ccc3o2)cc(OC)c1OC` registered an IC50 in the assay on HepG2 [1] of 3.6 µM.
Same read-out and setting: then `CC(C)c1ccc2oc(C3CCCC3)cc(=O)c2c1`, with 8.6 µM; and `O=c1cc(C2CCCCC2)oc2c1ccc1ccccc12`, with 2.9 µM; and `CC(C)c1ccc2oc(-c3cccc([N+](=O)[O-])c3)cc(=O)c2c1`, with above 50 µM.
As to `COc1cccc(-c2cc(=O)c3cc(C(C)C)ccc3o2)c1`, 2.1 µM corresponded to half-maximal inhibition in the assay with HepG2 [1] (IC50).
For `COc1ccc(-c2cc(=O)c3cc(C(C)C)ccc3o2)cc1`, in the assay with HepG2 [1], the IC50 worked out at 9.9 µM.

As usually defined, the IC50 is the midpoint of a concentration-inhibition curve.
